Reference: ChEMBL document CHEMBL4513216, “Probing the Open Global Health Chemical Diversity Library for Multistage-Active Starting Points for Next-Generation Antimalarials” (ACS Infect Dis, 2020)

Assay: Toxicity liver stage against HepG2, at 10uM
Format: cell-based
Set-up: test concentration 10 uM, cell line HepG2-A16-CD81EGFP
Conditions: human, HepG2-A16-CD81EGFP cells; read-out: INHIBITION
Method in brief: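 Uninfected HepG2-A16-CD81EGFP cells, 3 × 10^3 per well, 1536-well, plated on prespotted compound at 10 μM final, parasite-free screening media added to match infected plates; puromycin 10 μM positive, DMSO 0.5% negative; run in parallel with 48 h PbLuc assay at 37 °C, 5% CO2; viability by CellTiter-Glo luminescence, normalized to controls.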

| Structure (SMILES) | cytotoxicity at 10 µM [%] |
| --- | --- |
| CC(C)COC(C)C(=O)NCCNS(C)(=O)=O (configuration not stated) | -5.26 |
| O=C(CSc1nncs1)N1CCN(Cc2ccc(Cl)s2)CC1 | -4.14 |
| Fc1ccc2[nH]c(CO[C@H]3CN(CC4CC4)C[C@H]3F)nc2c1 | -2.74 |
| COCC(O)CN1CCC(=O)N(Cc2ccccc2)Cc2ccccc21 (configuration not stated) | 1.19 |
| COCCn1ccc2c(C(=O)NC(C)C)cccc21 | 3.46 |
| COCCn1/c(=N/C(=O)C(C)C)sc2cc(Cl)ccc21 | -5.26 |
| CCOCCSc1nnc(-c2cn(CC)nc2OCC)n1C | -3.81 |
| O=S(=O)(NCCNc1ccc(-n2cccc2)nn1)c1cccs1 | -12.3 |
| Cc1cc(CN2C[C@H]3CCC[C@@]3(COCC(=O)N3CCCC3)C2)no1 | 8.31 |
| CN(C)Cc1cc(=O)n2c(n1)CN(CC1CC1)CCC2 | 5.71 |
| CC(C)NC(=O)N1CCN(C(=O)C2CCOCC2)CC2(CNC(=O)C2)C1 (configuration not stated) | 0.748 |
| CS(=O)(=O)N1Cc2nccn2CC(CN2CCCC2=O)C1 (configuration not stated) | 5.8 |
| O=C(NCCN1CCNCC1)c1c(O)c2ccccc2[nH]c1=O | 21 |
| CN1CC(Oc2ccccc2)=NC(SCC(=O)c2ccccc2)=N1 | -6.17 |
| Cc1nc(N2CCCCC2)ncc1-c1cc(O)[nH]n1 | 2.76 |
| CCc1nccn1CCC(=O)N1CCCC1c1cncc(NC)n1 (configuration not stated) | 3.53 |
| CC1COCCN1C(=O)c1ccc(=O)n(Cc2ccccc2)n1 (configuration not stated) | -1.19 |
| CCOc1ccc(NC(=O)NC2CCc3[nH]ncc3C2)cn1 (configuration not stated) | 3.95 |
| FC(F)(F)c1nc(NC2CCc3ncnn3C2)c2ccccc2n1 (configuration not stated) | -2.99 |
| Cc1nn(C)c2ncc(C(=O)N3CCNC(=O)C3)cc12 | -6.62 |
| CN1CCN(C2CCN(Cc3ccc(Cl)cc3)CC2)C1=O | 7.9 |
| CC(Cc1ccsc1)NC(=O)c1cc(N2CCNC2=O)ccc1F (configuration not stated) | -4.62 |
| COCc1cccc(C(=O)N2CCCC2)c1 | -1.7 |

| Structure (SMILES) | cytotoxicity at 10 µM [%] |
| --- | --- |
| O=C(c1ccc(SC(F)F)cc1)N1CCOCC1c1ncon1 (configuration not stated) | 4.79 |
| Cc1nnc(NC(=O)NCC(C)N2CCOCC2)s1 (configuration not stated) | -10.6 |
| CCN(c1ccc(C(=O)Nc2c(C)nn(C(C)C)c2C)cc1)C(C)C | -2.92 |
| COc1ccc2c(c1)CCCN(C(C)C(=O)NC(N)=O)C2 (configuration not stated) | 8.66 |
| CCc1n[nH]c(C2CN(CCCOc3cccc(C)c3)CCO2)n1 (configuration not stated) | -15 |
| CN1CC(Nc2nc3c(cnn3-c3ccccc3)c(=O)[nH]2)CCC1=O (configuration not stated) | -2.75 |
| CCC(=O)N1CCCN(Cc2cc(F)cc(Br)c2)CC1 | 10.3 |
| NC(=O)C1=NC2=NS(=O)(=O)c3ccccc3N2N1Cc1ccc(Br)cc1 | 8.34 |
| CCC(=O)NC1CCCN(Cn2nc(C(C)(C)C)ccc2=O)C1 (configuration not stated) | -1.69 |
| Cc1cc(C(C)NC(=O)c2ccc(O)nc2)c(C)o1 (configuration not stated) | -1.85 |
| CCC(C)CS(=O)(=O)NC(=O)C1CC1 (configuration not stated) | -4.69 |
| Cc1cccc(C2(CNC(=O)C(C)S(C)(=O)=O)CCCC2)c1 (configuration not stated) | -2.76 |
| Cc1noc(C)c1CN(C)C(=O)C1(NS(C)(=O)=O)CCCCC1 | -11.3 |
| Cc1nnc(SCCC(=O)N(C)Cc2ccc(F)cc2F)[nH]1 | 5.21 |
| Cc1csc(CNC(=O)NCC2(c3ccc4c(c3)OCO4)CC2)n1 | 0.0902 |
| Cc1cc(CN2CCN(c3ccnc(-c4ccccc4)n3)CC2)no1 | -8.92 |
| O=C(NCCN1CCOCC1)NCc1ncc(-c2ccccc2)o1 | 1.26 |
| COc1cc(CNC(=O)NCCCF)cc(Br)c1OC | 11.4 |
| CCc1noc(CNc2cc(F)ccc2OCC2CCCO2)n1 (configuration not stated) | -3.27 |
| CCn1cc(C(=O)NC2CCN(S(C)(=O)=O)CC2)c2ccccc21 | 0.95 |
| Cn1cc(NC(=O)Cn2c(CS(C)(=O)=O)nc3ccccc32)cn1 | 1.31 |
| CN(Cc1cnn(C)c1)C(=O)NC1CCC(O)CC1 (configuration not stated) | -14.7 |
| COc1ccc(C2CCCN2C(=O)CCNc2ncccn2)cc1 (configuration not stated) | -13.9 |

| Structure (SMILES) | cytotoxicity at 10 µM [%] |
| --- | --- |
| O=C(C1CCOC1)N1CCC2(CC1)Cc1ccccc1CNC2=O (configuration not stated) | -113 |
| O=C(c1ccco1)N1C[C@H]2CN(Cc3cccc(F)c3)C(=O)[C@H]2C1 | -78.2 |
| CCc1csc(CNC2CCN(c3ccc(C)cc3)CC2)n1 | -10.8 |
| Cc1noc(-c2ccc(N(C)Cc3nccs3)nc2)n1 | 9 |
| CC(C)CCN1CC2(CCN(C(=O)C3(C)CCCCO3)CC2)OC1=O (configuration not stated) | -14.4 |
| O=C(c1ccc2c(c1)OCO2)N1CCCC(Nc2ccc(F)cc2)C1 (configuration not stated) | -5.05 |
| CC(C)CC(=O)N1CCc2ccc(S(=O)(=O)N3CCN(C)CC3)cc2C1 | -15.3 |
| CCNc1ncc(C(=O)NC2CCOCC2)cn1 | 4.37 |
| CCCS(=O)(=O)NCc1cccnc1Oc1ccc(C)nc1 | -1.15 |
| CC(CO)NCc1csc2c1CCCC2 (configuration not stated) | -11.3 |
| CN(CC1COc2ccccc2O1)C(=O)c1ccc(-c2cn[nH]c2)nc1 (configuration not stated) | 5.37 |
| Cn1nnnc1SCCNC(=O)c1c[nH]nc1C1CCCCC1 | -0.863 |
| CN(CC1(CO)CCCC1)[C@@H]1c2ccccc2C2(CCNCC2)[C@H]1O | 1.44 |
| N[C@H]1CN(S(=O)(=O)c2cccnc2)C[C@@H]1C1CC1 | 7.28 |
| COCCc1noc(CN(C)C(=O)C(C)N2CCc3ccccc3C2)n1 (configuration not stated) | -0.262 |
| CC1(c2ccccc2)CCC(=O)N(CCCN2CCOCC2)C1 (configuration not stated) | -18.1 |
| Cc1cc(C)cc(N2CCN(Cc3cccc(CCN)c3)CC2=O)c1 | 3.32 |
| Cc1cnc(NCc2ccncc2)nc1-c1cnn(C)c1 | 15.4 |
| Cc1cnccc1-n1nc(C(C)C)nc1CCN(C)S(C)(=O)=O | -4.05 |
| COc1cccc(CC2CN(C3CCN(C(C)=O)CC3)CCO2)c1 (configuration not stated) | -12.4 |
| O=C(CCc1cc2n(n1)CCCN(C(=O)c1cccnc1)C2)NC1CC1 | -7.38 |
| Cc1cccc2[nH]c(C3CCN(C(=O)c4ccnn4C)CC3)nc12 | -21.6 |
| CCn1c(N)nc2cc(C(=O)NCc3ccccc3Cl)cnc21 | -14.1 |

| Structure (SMILES) | cytotoxicity at 10 µM [%] |
| --- | --- |
| COc1ccc(-c2ccnc3c2C(=O)CCC3)cc1 | 6.09 |
| COc1c(C2CCCN2C(=O)c2cccc(C)n2)c(C)nn1C (configuration not stated) | -7.52 |
| Cc1nc(CN(C)C2CCCN(c3ccccc3)C2)no1 (configuration not stated) | -6.9 |
| CC(Cn1cccn1)NCc1nc(-c2ccsc2)no1 (configuration not stated) | -8.42 |
| COc1ccc(C2=CCN(C(=O)C3CCCN(C(C)=O)C3)CC2)cc1 (configuration not stated) | -13.4 |
| CCc1nc(C2CCCN2C(=O)CCc2c(C)noc2Cl)no1 (configuration not stated) | -7.07 |
| O=C(CCc1cccs1)N1CCCC1c1noc(C2CC2)n1 (configuration not stated) | -4.87 |
| Cc1cnn(CC2CCCN2Cc2nnc(C3CC3)o2)c1 (configuration not stated) | -21.7 |
| COc1c(CNCc2cccc(Cn3cccn3)c2)c(C)nn1C | 1.33 |
| CC(C(=O)NCc1ccc(N2CCN(C)CC2)nc1)n1cccn1 (configuration not stated) | -9.51 |
| CCOc1ccc(C#N)cc1NCC(=O)NC(=O)NC | -8.35 |
| O=C(c1ccc(-n2ccnc2)cc1)N1CCCC(n2ccnc2)C1 (configuration not stated) | -21.1 |
| CCN(CC1CCCO1)C(=O)Nc1cc(C(N)=O)ccc1OC (configuration not stated) | -7.33 |
| Cc1cc(CN2CCOC(CNc3cccnn3)C2)on1 (configuration not stated) | -13.8 |
| Cc1csc(N2CCN(C(=O)c3ccc(C)s3)CC2)n1 | -24.3 |
| Cc1cc(C)n(CC2CCCN2C(=O)Cc2c(C)nc(C)[nH]c2=O)n1 (configuration not stated) | -12.8 |
| CCc1nc(C)c(C(=O)NCCNc2ncccc2C#N)s1 | -8.54 |
| CC(=O)NCCCC(=O)NC(C)c1nnc2n1CCC2 (configuration not stated) | -10.3 |
| CN(C)c1ccc(C(=O)NCc2csc(Br)c2)cn1 | -4.97 |
| Cc1nc(CN2CCN(C(=O)c3sccc3C3CC3)CC2)oc1C | -15.2 |
| CCN1CCN(Cc2csc(C(C)C)n2)CC1 | -5.78 |
| NC(=O)c1cc(C2CCCN(C(=O)CCc3cscn3)C2)n[nH]1 (configuration not stated) | -7.59 |
| c1ccc(-n2ncc(CNC3CCc4ncnn4C3)n2)cc1 (configuration not stated) | -3.38 |

| Structure (SMILES) | cytotoxicity at 10 µM [%] |
| --- | --- |
| Cc1ccccc1OCCC(=O)N1CCCC(n2cncn2)C1 (configuration not stated) | -17.6 |
| CCn1ccnc1CNCC1CCN(CC(O)c2ccccc2)CC1 (configuration not stated) | -12.8 |
| Cc1cnc(CN2CCOC(CNc3cccnn3)C2)cn1 (configuration not stated) | -5.15 |
| Cc1cc(C(=O)N2CCN(C)CC2)nn1CC(=O)NCc1ccccn1 | -3.58 |
| CC1(C)CN(C(CNC2=NCCN2)c2ccc(Cl)cc2)CCO1 (configuration not stated) | 8 |
| OC(CNCc1ccccc1C(F)(F)F)c1ccccc1 (configuration not stated) | -4.63 |
| CN1CCCN(C(=O)c2nc3c(o2)CN(C(=O)c2cccnc2)C3)CC1 | 2.75 |
| COc1ccc(CN2C[C@@H]3CCCO[C@@H]3[C@H](NS(C)(=O)=O)C2)cc1 | -2.83 |
| Fc1cccc(-c2nnn3c2COC(CNCc2cccs2)C3)c1 (configuration not stated) | 1.07 |
| COc1ccc(CCNCc2c(C)nn(C)c2N(C)C)cc1OC | -11.3 |
| c1cnc(NC[C@@H]2CCC[C@@H]3CN(Cc4cc[nH]n4)C[C@@H]32)nc1 | -13.1 |
| COCC1CN(Cc2ccoc2)Cc2nn(CC3CC3)cc21 (configuration not stated) | -2.24 |
| Cn1cc(C(=O)N2CC[C@@H]3[C@@H]2CCN3c2ncc(F)cn2)cn1 | 13.8 |
| Cc1noc(C)c1CN1CCC2(COCc3cnc(N(C)C)nc32)C1 (configuration not stated) | 9.93 |
| Cc1ccsc1C(=O)N1C[C@@H]2CN(Cc3ccoc3)CCO[C@@H]2C1 | -1.19 |
| CN1CCN(C2COC3(CCN(Cc4cccs4)CC3)C2)CC1 (configuration not stated) | -84.5 |
| O=C(COC[C@H]1CC[C@H]2[C@H](CCN2c2ncccn2)O1)N1CCCC1 | -7.41 |
| CCOc1ncnc2c1CCN(Cc1csc(C)n1)CC2 | -68.1 |
| O=C(Cc1cccs1)N1C[C@@H]2OCCN(CC3CCCO3)[C@@H]2C1 (some centres not stated) | -11 |
| CCN1C[C@@H]2C[C@H](C(=O)Nc3ccccc3)[C@H](C1)O2 | -76.4 |
